Many of the other results were omitted from the sample, so hits are more common in it than they were.
HCT116 bCat-KO = beta-catenin-lacking colon tumor cell growth suppression. HCT116 beta-catenin knockout viability, CellTiter-Glo, 60 h; hits give low values. viability, % at 10 µM. 140,000 compounds, 1.5% hits. AID 818;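 active means viability at or under a set limit, the compound median less 4 SD, cut at about 6% in these data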;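 further: 0% = Hyamine 1622 control at 20 µM and 100% = untreated cell control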
HUVEC prolif 384 = inhibitors of human endothelial cell proliferation; viability, % at 10 µM (by protocol); HUVEC proliferation, CellTiter-Glo luminescence, 72 h; hits give low values; 86,000 compounds, 1.1% hits;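 active means viability at or below 30%; inactive means viability above 30%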;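 further: 100% = median luminescence of DMSO-only cell control wells on each plate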
Fibroblast inh = blocks proliferation of human lung fibroblasts. LL 47 human lung fibroblast viability, ATP luminescence; hits give low values. AID 719. 85,000 compounds, 1.1% hits. viability, % at 10 µM;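 active means viability at or below 50% in the single dose screen; inactive means viability above 50%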;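 further: compound exposure lasted 72 h before the ATP readout; 100% = median luminescence of untreated cell-only wells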
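Material: human lung fibroblast line LL 47, low passage; Evaluation: viability percentage against median untreated-cell control; Buffer or medium: 15% FBS in IMEM; Incubation: 72 h compound exposure at 37 °C after overnight plating; Dosing: 0.1% DMSO in all compound wells; Measured by: CellTiter-Glo luminescence.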
HCT116 PTEN-null = suppresses growth of cells with PTEN deletion. HCT116 PTEN-null viability, CellTiter-Glo, 60 h; hits give low values. viability, % at 10 µM. 140,000 compounds, 1.2% hits;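 active means viability at or below a set limit, 4 SD under the median of all tested compounds, cut at about 3.7% in these data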;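 further: PTEN knockout HCT116 line with beta catenin targeted HCT116 as companion control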
H69AR growth 86K = growth inhibitors of human H69AR lung tumor cells; H69AR lung tumor viability, ATP luminescence, 72 h; hits give low values; viability, % at 10 µM; 85,000 compounds, 6% hits; AID 598;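 active means viability at or below 40%; inactive means viability above 40%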;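 further: multidrug resistant small cell line overexpressing MRP-1 efflux transporter; 100% = mean luminescence of untreated control wells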
* = called active by the depositor; nt = no result given.

SMILES | HCT116 bCat-KO | HUVEC prolif 384 | Fibroblast inh | HCT116 PTEN-null | H69AR growth 86K
CC1CC=C2C(C#N)=C(N)C(C#N)(C#N)C(c3cccs3)C2C1 (stereo not drawn) | 77.5 | 81.8 | 89.6 | 76.9 | 31.6*
CCOC(=O)Cc1nnc2c(Nc3ccc(Cl)cc3)nc3nonc3n12 | 32.7 | 38.1 | 70.6 | 26.4 | 14.1*
COc1cccc(N2CCN(c3ncnc4c3[nH]c3ccccc34)CC2C)c1 (stereo not drawn) | 4.7* | nt | nt | 7.0 | nt
CCOC(=O)c1ccc(N/C(=N\S(=O)(=O)c2ccc(F)cc2F)c2ccccc2)cc1 | 80.7 | nt | nt | 79.1 | nt
CC1CC(C)CN(C(=O)CSc2nc(Cc3cccs3)nc3ccccc23)C1 (stereo not drawn) | 74.0 | nt | nt | 69.1 | nt
COc1cc(/C=C2\SC(=Nc3ccccc3)N(CCc3c[nH]c4ccccc34)C2=O)ccc1OC(C)C(=O)O (stereo not drawn) | 87.1 | nt | nt | 82.0 | nt
Cc1ccc(NC(=S)NCCc2ccc(S(N)(=O)=O)cc2)cc1C | 90.5 | nt | nt | 81.7 | nt
COc1cc(NC(=O)C2CCCN(c3ncccn3)C2)cc(OC)c1 (stereo not drawn) | 97.6 | 89.5 | 104.0 | 95.9 | 58.4
CCn1cc(C(=O)NCc2cccc(F)c2)c(=O)c2cc(F)c(N3CCN(C(=O)c4ccco4)CC3)cc21 | 44.4 | 63.1 | 88.9 | 32.6 | 16.2*
COc1cc(C)ccc1OCCCON1C(=O)CCC1=O | 92.7 | 97.8 | 93.2 | 97.8 | 97.9
COc1ccc(CCn2c(SCC(=O)Nc3cc(C)on3)nc3ccccc3c2=O)cc1OC | 75.5 | 68.3 | 102.9 | 70.9 | 32.6*
O=C(N/N=C\CCc1ccccc1)c1ccco1 | 86.5 | nt | nt | 89.1 | nt
Cc1ccc2c(c1)NC(=O)C(CC(=O)NCCCN1CCN(c3cc(Cl)ccc3C)CC1)O2 (stereo not drawn) | 5.8* | 2.9* | 67.5 | 7.5 | 49.2
CCc1ccc2[nH]c(=O)c(C(c3nnnn3CC3CCCO3)N3CCCc4ccccc43)cc2c1 (stereo not drawn) | 87.2 | 89.2 | 95.4 | 84.4 | 20.2*
O=C(NC1CCCCC1)N1CCCC(c2nc(-c3cccs3)no2)C1 (stereo not drawn) | 83.1 | 93.4 | 93.4 | 93.1 | 90.5
COc1ccc(CC(=O)Nc2cc(C)c3c(=O)oc4ccccc4c3n2)cc1 | nt | 69.0 | 64.2 | nt | 22.1*
Cc1cc(C)n(-c2nnc(NC(C)(C)C)nn2)n1 | 83.5 | nt | nt | 95.1 | nt
CCC(C)(C)NC(=O)C(c1ccc(C)o1)N(Cc1cccs1)C(=O)Cn1nnc2ccccc21 (stereo not drawn) | 2.8* | 79.3 | 43.3* | 2.4* | 48.7
COc1ccc(NC(=O)Nc2nccs2)cc1 | 45.8 | 57.2 | 85.8 | 53.4 | 20.3*
C=CCNC(=O)/C(C#N)=C/c1c(C)nn(-c2ccccc2)c1Cl | 85.3 | nt | nt | 89.4 | nt
COc1ccc(OCC(=O)N2CCN(C(=O)COc3ccc(Br)cc3)CC2)cc1 | 84.9 | 82.0 | 100.1 | 81.2 | 27.9*
Nc1nc(Nc2cccc3ccccc23)nc(C2CCCC2=O)n1 (stereo not drawn) | 77.0 | 14.8* | 91.3 | 60.5 | 0.8*
c1ccc2c(c1)oc1c(NCCCn3ccnc3)ncnc12 | 98.5 | 86.3 | 105.7 | 99.5 | 87.4
Oc1ccc(CN2CCN(Cc3ccccc3)CC2)c2cccnc12 | 2.4* | 105.9 | 94.8 | 2.0* | 2.0*
CCOc1ccc(OCC)c(Nc2cc(C)nc3nc(C)nn23)c1 | 73.0 | 66.4 | 87.5 | 59.0 | 32.0*
SMILES | HCT116 bCat-KO | HUVEC prolif 384 | Fibroblast inh | HCT116 PTEN-null | H69AR growth 86K
CCCCNc1cc(C)nc(NCc2ccccc2)n1 | 1.3* | 4.4* | 53.3 | 1.5* | 9.9*
C/C(=N\Nc1nc(C)cc(=O)[nH]1)C1CC1 | 95.4 | nt | nt | 100.1 | nt
CN=C(NC1CCCCC1)c1ccc(Cl)cc1 | 92.5 | nt | nt | 96.8 | nt
CC(C)Cn1c(/C=N/Nc2nc3ccccc3[nH]2)nc2ccccc21 | 11.6 | nt | nt | 13.5 | nt
C=CC[n+]1c(-c2ccc(OCC)cc2)csc1NNC(=O)Nc1ccccc1 | 27.4 | 88.5 | 112.6 | 41.0 | 103.2
Cc1cc(Nc2ccc(Cl)cc2)nc(NCc2ccccc2)n1 | 1.1* | nt | nt | 1.4* | nt
Oc1ccccc1-c1nc(NCc2ccco2)c2ccccc2n1 | 37.8 | 46.6 | 74.2 | 34.7 | 36.0*
COc1cc(/C=N/NC(=Nc2ccc(C)cc2)c2nc3ccccc3s2)ccc1O | 67.8 | 88.2 | 82.1 | 78.2 | 35.3*
Cc1cccc(-n2ncc3c(NCc4ccccc4)ncnc32)c1 | 28.2 | 57.3 | 56.8 | 27.1 | 24.8*
CCC1(C)Cc2c(sc3nc(NN)n(C)c(=O)c23)CO1 (stereo not drawn) | 37.2 | 76.7 | 88.7 | 59.6 | 12.4*
COc1cc(CNCCc2ccc(S(N)(=O)=O)cc2)ccc1OCC(=O)NC1CCCCC1 | 80.6 | nt | nt | 84.9 | nt
CC(C)Cc1cc(C(=O)Nc2sc3c(c2C#N)CCC3)no1 | 90.2 | 99.7 | 104.0 | 100.0 | 67.0
COC(=O)c1ccc(NC(=O)CNCc2ccncc2)cc1 | 88.7 | nt | nt | 105.8 | nt
N#CCSc1nc2ccccc2c2nc3ccccc3n12 | 5.8* | nt | nt | 8.8 | nt
COC(=O)Nc1sc2c(c1C(=O)NC1CC1)CCCCCC2 | 91.7 | 92.1 | 102.6 | 98.7 | 91.6
Cn1c(N2CCN(c3ccccn3)CC2)nc2c1c(=O)n(Cc1ccccc1Cl)c(=O)n2C | nt | 83.9 | 91.9 | nt | 23.4*
Cc1c(C(=O)Nc2ccc3oc(-c4cccnc4)nc3c2)oc2ccccc12 | 79.5 | 37.0 | 14.7* | 74.8 | 3.4*
Cc1cccc(-n2ncc3c(NCc4ccccn4)ncnc32)c1 | 96.4 | 100.6 | 113.6 | 86.2 | 88.6
CCN(CC)c1ccc(C(=O)OCc2cc(=O)oc3cc(O)ccc23)cc1 | 0.9* | nt | nt | 0.2* | nt
CC1CCCN(c2oc(-c3cccc4ccccc34)nc2C#N)C1 (stereo not drawn) | 89.2 | 96.0 | 47.1* | 95.0 | 95.0
COc1cccc(C2c3c(oc4ccc(Cl)cc4c3=O)C(=O)N2c2cc(C)on2)c1OC (stereo not drawn) | 2.8* | 54.5 | 71.9 | 19.6 | 6.6*
CC(C)c1nc(SCC(=O)N2CCCC2)c2ccccc2n1 | 72.0 | 84.5 | 81.9 | 75.1 | 29.0*
Cc1ccc(NCc2nnc(SC(C)C(=O)N/N=C/c3ccc(C)o3)n2-c2ccccc2)cc1 (stereo not drawn) | 91.6 | nt | nt | 96.7 | nt
Cc1cc(C)c(S(=O)(=O)n2ccc3ccccc32)c(C)c1 | 74.9 | 88.7 | 97.8 | 75.3 | 7.8*
Cc1ccc(Cl)c(OCC(=O)OCC(=O)NC2CCCc3ccccc32)c1 (stereo not drawn) | 87.2 | nt | nt | 86.0 | nt
CN(C)c1ccc(NC(=O)Cn2cc3c(n2)CCCC3)cc1 | 51.2 | 79.8 | 86.9 | 76.1 | 43.2
CCOC(=O)N/N=C(\C)c1ccc(OC(F)F)cc1OC(F)F | 91.7 | nt | nt | 101.4 | nt
Cc1nn(Cc2ccc(Cl)cc2Cl)c(Cl)c1/C=N/NC(=O)CNc1cccc(C(F)(F)F)c1 | 1.8* | nt | nt | 2.3* | nt
